Test results as given in ChEMBL document CHEMBL4184147, “Polyphenolic Phytochemicals in Cancer Prevention and Therapy: Bioavailability versus Bioefficacy” (J Med Chem, 2017).

Legend:
[1] = Displacement of [3H]resveratrol from Sprague-Dawley rat brain plasma membranes after 1 hr by beta counting method; format: cell membranes
A549 [2] = assay: Cytotoxicity against human A549 cells assessed as decrease in cell viability after 48 hrs by trypan blue exclusion and LDH release; conditions: A549, 48 h
[3] = Cmax in mouse at 100 mg/kg, po by HPLC method; format: ADME, organism-based; set-up: dose 100 mg/kg, route oral; conditions: in vivo
Procedure, shortened: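 For oral dosing, polyphenol was dissolved in a self-microemulsifying delivery system: 60% surfactant (emulsifier OP:Cremophor EL 1:1), 30% cosurfactant (PEG 400) and 10% oil (ethyl oleate). Total volume given was never above 100 μL. Plasma levels were quantified by previously described methods.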

A549 [4] = assay: Cytotoxicity against human A549 cells assessed as cell viability at 18 uM after 48 hrs by MTT assay; format: functional; conditions: A549, 48 h, read-out: Activity
HT-29 [5] = assay: Cytotoxicity against human HT-29 cells assessed as decrease in cell viability after 48 hrs by trypan blue exclusion and LDH release; conditions: HT-29, 48 h
U-87 MG [6] = assay: Cytotoxicity against human U87 cells assessed as cell viability at 18 uM after 48 hrs by MTT assay; format: functional, U-87MG ATCC; conditions: read-out: Activity
NCI-H460 [7] = assay: Cytotoxicity against human NCI-H460 cells assessed as decrease in cell viability after 48 hrs by MTT assay; format: functional, cell-based; conditions: NCI-H460, 48 h
COLO 201 [8] = assay: Cytotoxicity against human COLO201 cells assessed as cell viability at 18 uM after 48 hrs by MTT assay; format: functional; conditions: COLO 201, 48 h, read-out: Activity
BXPC-3 [9] = assay: Cytotoxicity against human BxPC3 cells assessed as decrease in cell viability after 48 hrs by MTT assay; format: functional, cell-based; conditions: BXPC-3, 48 h
[10] = Cmax in mouse at 10 mg/kg, iv by LC-MS/MS method; format: ADME, organism-based; set-up: dose 10 mg/kg, route intravenous; conditions: in vivo
Procedure, shortened: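 Mouse iv dosing used polyphenol dissolved in DMSO:ethanol (2:1), with total injected volume never above 30 μL. Plasma levels were measured by previously described methods.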

T47D [11] = assay: Cytotoxicity against human T47D cells assessed as decrease in cell viability after 48 hrs by trypan blue exclusion and LDH release
U-87 MG [12] = assay: Cytotoxicity against human U87 cells assessed as decrease in cell viability after 48 hrs by trypan blue exclusion and LDH release
T47D [13] = assay: Cytotoxicity against human T47D cells assessed as cell viability at 18 uM after 48 hrs by MTT assay; format: functional; conditions: read-out: Activity
BXPC-3 [14] = assay: Cytotoxicity against human BxPC3 cells assessed as cell viability at 18 uM after 48 hrs by MTT assay; format: functional; conditions: BXPC-3, 48 h, read-out: Activity
[15] = Plasma concentration in mouse at 10 mg/kg, iv at 60 mins by LC-MS/MS method; format: ADME, organism-based
Procedure, shortened: (§1)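 For IV dosing, compound dissolved in DMSO:ethanol (2:1), total volume no more than 30 μL. For oral dosing, compound given in a self-microemulsifying delivery system (60% surfactant, emulsifier OP:Cremophor EL 1:1; 30% PEG 400; 10% ethyl oleate), total volume no more than 100 μL. Plasma levels measured by previously described methods.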

LN-229 [16] = assay: Cytotoxicity against human LN229 cells assessed as cell viability at 18 uM after 48 hrs by MTT assay; format: functional; conditions: LN-229, 48 h, read-out: Activity
Lipid bilayer = assay: Induction of DOPC/n-decane bilayer property changes assessed as concentration required to double gramicidin-induced quencher influx rate by […]
HT-29 [17] = assay: Cytotoxicity against human HT-29 cells assessed as cell viability at 18 uM after 48 hrs by MTT assay; format: functional; conditions: HT-29, 48 h, read-out: Activity
[18] = Cytotoxicity against human MML1 cells assessed as cell viability at 18 uM after 48 hrs by MTT assay; format: functional; conditions: read-out: Activity
COLO 201 [19] = assay: Cytotoxicity against human COLO201 cells assessed as decrease in cell viability after 48 hrs by trypan blue exclusion and LDH release; conditions: COLO 201, 48 h
[20] = Plasma concentration in mouse at 100 mg/kg, po at 60 mins by LC-MS/MS method; format: ADME, organism-based; procedure, shortened: as §1
NCI-H460 [21] = assay: Cytotoxicity against human NCI-H460 cells assessed as cell viability at 18 uM after 48 hrs by MTT assay; format: functional; conditions: NCI-H460, 48 h, read-out: Activity
MDA-MB-231 [22] = assay: Cytotoxicity against human MDA-MB-231 cells assessed as cell viability at 18 uM after 48 hrs by MTT assay; format: functional; conditions: MDA-MB-231, 48 h, read-out: Activity
[23] = Tmax in mouse at 10 mg/kg, iv by LC-MS/MS method; format: ADME, organism-based; conditions: in vivo; procedure, shortened: as §1
LN-229 [24] = assay: Cytotoxicity against human LN229 cells assessed as decrease in cell viability after 48 hrs by trypan blue exclusion and LDH release; conditions: LN-229, 48 h
[25] = Cytotoxicity against human MML1 cells assessed as decrease in cell viability after 48 hrs by MTT assay; format: functional, cell-based
SK-MEL-2 [26] = assay: Cytotoxicity against human SK-MEL-2 cells assessed as decrease in cell viability after 48 hrs by MTT assay; format: functional, cell-based; conditions: SK-MEL-2, 48 h
[27] = Tmax in mouse at 100 mg/kg, po by HPLC method; format: ADME, organism-based; conditions: in vivo
Procedure, shortened: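 Given orally in a self-microemulsifying delivery system (60% surfactant, emulsifier OP:Cremophor EL 1:1; 30% PEG 400 cosurfactant; 10% ethyl oleate oil), total volume no more than 100 μL. Plasma levels measured by previously described methods.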

PANC-1 [28] = assay: Cytotoxicity against human PANC1 cells assessed as decrease in cell viability after 48 hrs by MTT assay; format: functional, cell-based; conditions: PANC-1, 48 h
MDA-MB-231 [29] = assay: Cytotoxicity against human MDA-MB-231 cells assessed as decrease in cell viability after 48 hrs by trypan blue exclusion and LDH release; conditions: MDA-MB-231, 48 h
SK-MEL-2 [30] = assay: Cytotoxicity against human SK-MEL-2 cells assessed as cell viability at 18 uM after 48 hrs by MTT assay; format: functional; conditions: SK-MEL-2, 48 h, read-out: Activity
PANC-1 [31] = assay: Cytotoxicity against human PANC1 cells assessed as cell viability at 18 uM after 48 hrs by MTT assay; format: functional; conditions: PANC-1, 48 h, read-out: Activity
PANC-1 [32] = assay: Cytotoxicity against human PANC1 cells assessed as cell viability at 16 uM after 48 hrs by MTT assay; format: functional; conditions: PANC-1, 48 h, read-out: Activity
U-87 MG [33] = assay: Cytotoxicity against human U87 cells assessed as cell viability at 16 uM after 48 hrs by MTT assay; format: functional, U-87MG ATCC; conditions: read-out: Activity
A549 [34] = assay: Cytotoxicity against human A549 cells assessed as cell viability at 16 uM after 48 hrs by MTT assay; format: functional; conditions: A549, 48 h, read-out: Activity
NCI-H460 [35] = assay: Cytotoxicity against human NCI-H460 cells assessed as cell viability at 16 uM after 48 hrs by MTT assay; format: functional; conditions: NCI-H460, 48 h, read-out: Activity
T47D [36] = assay: Cytotoxicity against human T47D cells assessed as cell viability at 16 uM after 48 hrs by MTT assay; format: functional; conditions: read-out: Activity
BXPC-3 [37] = assay: Cytotoxicity against human BxPC3 cells assessed as cell viability at 16 uM after 48 hrs by MTT assay; format: functional; conditions: BXPC-3, 48 h, read-out: Activity
SK-MEL-2 [38] = assay: Cytotoxicity against human SK-MEL-2 cells assessed as cell viability at 16 uM after 48 hrs by MTT assay; format: functional; conditions: SK-MEL-2, 48 h, read-out: Activity
HT-29 [39] = assay: Cytotoxicity against human HT-29 cells assessed as cell viability at 16 uM after 48 hrs by MTT assay; format: functional; conditions: HT-29, 48 h, read-out: Activity
MDA-MB-231 [40] = assay: Cytotoxicity against human MDA-MB-231 cells assessed as cell viability at 16 uM after 48 hrs by MTT assay; format: functional; conditions: MDA-MB-231, 48 h, read-out: Activity
[41] = Cytotoxicity against human MML1 cells assessed as cell viability at 16 uM after 48 hrs by MTT assay; format: functional; conditions: read-out: Activity
LN-229 [42] = assay: Cytotoxicity against human LN229 cells assessed as cell viability at 16 uM after 48 hrs by MTT assay; format: functional; conditions: LN-229, 48 h, read-out: Activity
COLO 201 [43] = assay: Cytotoxicity against human COLO201 cells assessed as cell viability at 16 uM after 48 hrs by MTT assay; format: functional; conditions: COLO 201, 48 h, read-out: Activity

| SMILES | Ki [1] [µM] | IC50 (A549 [2]) [µM] | Cmax [3] [µM] | IC50 (HT-29 [5]) [µM] | IC50 (NCI-H460 [7]) [µM] | IC50 (BXPC-3 [9]) [µM] | Cmax [10] [µM] | IC50 (T47D [11]) [µM] | IC50 (U-87 MG [12]) [µM] | concentration at 1 h [15] [µM] | Activity (Lipid bilayer) [µM] | IC50 (COLO 201 [19]) [µM] | concentration at 1 h [20] [µM] | Tmax [23] [min] | IC50 (LN-229 [24]) [µM] | IC50 [25] [µM] | IC50 (SK-MEL-2 [26]) [µM] | Tmax [27] [min] | IC50 (PANC-1 [28]) [µM] | IC50 (MDA-MB-231 [29]) [µM] | also measured |
| --- | --- | --- | --- | --- | --- | --- | --- | --- | --- | --- | --- | --- | --- | --- | --- | --- | --- | --- | --- | --- | --- |
| O=C(O[C@@H]1Cc2c(O)cc(O)cc2O[C@@H]1c1ccc(O)c(O)c1)c1cc(O)c(O)c(O)c1 [EPICATECHIN GALLATE] | 0.025 to 0.045 |  |  |  |  |  |  |  |  |  |  |  |  |  |  |  |  |  |  |  |  |
| O=c1c(-c2ccc(O)cc2)coc2cc(O)cc(O)c12 [GENISTEIN] |  | 64 | 17 | 50 | 47 | 79 | 35 | 48 | 55 | < 1 | 26.7 | 73 | < 1 | 5 | 44 | 42 | 36 | 10 | 87 | 43 | viability at 18 µM (A549 [4]): 107%; viability at 18 µM (U-87 MG [6]): 98%; viability at 18 µM (COLO 201 [8]): 100%; viability at 18 µM (T47D [13]): 93%; viability at 18 µM (BXPC-3 [14]): 96%; viability at 18 µM (LN-229 [16]): 100%; viability at 18 µM (HT-29 [17]): 104%; viability at 18 µM [18]: 104%; viability at 18 µM (NCI-H460 [21]): 102%; viability at 18 µM (MDA-MB-231 [22]): 91%; viability at 18 µM (SK-MEL-2 [30]): 105%; viability at 18 µM (PANC-1 [31]): 99% |
| Oc1ccc(/C=C/c2cc(O)cc(O)c2)cc1 [RESVERATROL] | 0.102 | 16 | 11 | 27 | 12 | 14 | 32 | 25 | 20 | < 1 | 11.3 | 37 | < 1 | 5 | 11 | 12 | 14 | 10 | 39 | 15 | viability at 16 µM (PANC-1 [32]): 105%; viability at 16 µM (U-87 MG [33]): 99%; viability at 16 µM (A549 [34]): 93%; viability at 16 µM (NCI-H460 [35]): 94%; viability at 16 µM (T47D [36]): 99%; viability at 16 µM (BXPC-3 [37]): 98%; viability at 16 µM (SK-MEL-2 [38]): 95%; viability at 16 µM (HT-29 [39]): 98%; viability at 16 µM (MDA-MB-231 [40]): 95%; viability at 16 µM [41]: 94%; viability at 16 µM (LN-229 [42]): 102%; viability at 16 µM (COLO 201 [43]): 96% |
